Experimental data from PMC7246176 (Nature chemical biology, 2020).

Legend:
zebrafish = test: Toxicity evaluation during zebrafish embryonic development; format: in vivo; settings: days 1 to 8 post-fertilization, in fish water at concentrations up to 10 μM
[1] = Maximum dose tolerability evaluation in mice; format: in vivo, C57B6/6J mice; settings: doses up to 100 mg/kg, oral gavage daily for two weeks, no adverse effects, no loss of body weight
rat hippocampal neurons = test: Rat primary hippocampal neuron viability; format: cell-based; settings: concentrations up to 10 μM, 24 hours
In short: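 Rat primary hippocampal neurons on poly-L-lysine-coated coverslips were treated at DIV6 for 24 h with DMSO or test compound. They were then fixed in glutaraldehyde-containing cytoskeleton buffer with Triton X-100, followed by NaBH4, permeabilized in TBS with 0.5% Triton X-100, and processed for immunofluorescence.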

ERK5 = ERK5 (Homo sapiens, UniProt Q13164); test: ERK5 KINOMEscan binding assay
[2] = target: T1, purified, recombinant DCLK1 kinase domain (Homo sapiens, UniProt O15075); test: DCLK1 isothermal titration calorimetry; format: binding
T1 sequence (O15075 351-689 isoform O15075-2): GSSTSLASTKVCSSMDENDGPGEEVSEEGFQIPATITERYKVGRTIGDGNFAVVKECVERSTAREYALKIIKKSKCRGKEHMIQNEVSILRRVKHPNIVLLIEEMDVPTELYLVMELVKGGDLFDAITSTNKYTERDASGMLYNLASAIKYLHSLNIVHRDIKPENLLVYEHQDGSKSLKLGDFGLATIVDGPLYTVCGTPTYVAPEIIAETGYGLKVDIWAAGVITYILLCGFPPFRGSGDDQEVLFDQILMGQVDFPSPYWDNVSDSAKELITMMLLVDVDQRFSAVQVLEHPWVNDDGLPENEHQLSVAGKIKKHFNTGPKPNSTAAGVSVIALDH

ERK5, sequence (Q13164 whole entry, the tested form may be a part): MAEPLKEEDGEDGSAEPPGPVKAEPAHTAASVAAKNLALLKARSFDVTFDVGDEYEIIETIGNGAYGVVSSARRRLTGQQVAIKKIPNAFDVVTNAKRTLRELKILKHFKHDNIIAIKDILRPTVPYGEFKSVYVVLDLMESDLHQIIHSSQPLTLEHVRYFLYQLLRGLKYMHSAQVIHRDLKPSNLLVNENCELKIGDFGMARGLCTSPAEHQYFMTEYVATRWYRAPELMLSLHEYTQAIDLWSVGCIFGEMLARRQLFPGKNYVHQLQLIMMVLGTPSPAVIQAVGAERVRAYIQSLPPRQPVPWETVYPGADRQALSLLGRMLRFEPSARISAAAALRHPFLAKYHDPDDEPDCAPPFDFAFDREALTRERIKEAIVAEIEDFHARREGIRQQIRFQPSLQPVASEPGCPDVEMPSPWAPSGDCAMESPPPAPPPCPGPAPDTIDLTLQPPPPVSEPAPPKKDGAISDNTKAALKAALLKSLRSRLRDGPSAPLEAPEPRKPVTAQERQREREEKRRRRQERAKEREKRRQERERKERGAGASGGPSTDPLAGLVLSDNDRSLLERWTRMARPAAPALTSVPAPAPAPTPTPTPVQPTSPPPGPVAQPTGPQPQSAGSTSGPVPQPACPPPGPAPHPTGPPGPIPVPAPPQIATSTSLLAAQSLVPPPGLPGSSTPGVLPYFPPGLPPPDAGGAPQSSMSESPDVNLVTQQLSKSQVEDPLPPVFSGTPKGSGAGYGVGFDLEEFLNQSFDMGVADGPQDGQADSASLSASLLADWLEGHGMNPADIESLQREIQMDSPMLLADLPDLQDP

Structure (SMILES): COc1cc(N2CCN(C)CC2)ccc1Nc1ncc2c(n1)N(C)c1ccccc1C(=O)N2CC(F)(F)F [DCLK1-IN-1]
- effect on zebrafish CNS or other organ system development (zebrafish): no discernable effect
- tolerability (maximum tolerated dose study) [1]: well-tolerated
- effect on neuronal viability (rat hippocampal neurons): no effect on neuronal viability
- IC50 (ERK5): 1800 nM
- Kd ([2]; ITC Kd, purified recombinant DCLK1 protein, Table 1): 55 nM
- Kd ([2]; Kd, ITC, 20 μM DCLK1, 200 μM compound, Supplementary Table 2 and text): 109 nM
